In publication PMC7839861 (Journal for Immunotherapy of Cancer, 2021):

Test system: MC38 tumors
Assay: Transcriptional
Type: in vivo, mouse
Conditions: 2 mg/kg ip Q3D x3
Outline: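 hCD137 C57BL/6J mice bearing sc MC38 tumors (1 x 10^6 cells) were randomized at about 240 mm3. Groups received vehicle, 15 mg/kg test compound or 15 mg/kg enantiomeric non-binding control iv, or 2 mg/kg anti-CD137 agonist antibody ip, Q3D for 3 doses. Tumors were harvested 1 hr after the last dose. RNA (100 ng/tumor) was profiled on the nCounter mouse PanCancer IO 360 panel, and FFPE sections were stained for mouse CD8 with HRP detection.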

B1: anti-CD137 agonist antibody: anti-CD137 agonist antibody, a commercially available urelumab analog (antibody, V domains shown)
VH: QVQLQQWGAGLLKPSETLSLTCAVYGGSFSGYYWSWIRQSPEKGLEWIGEINHGGYVTYNPSLESRVTISVDTSKNQFSLKLSSVTAADTAVYYCARDYGPGNYDWYFDLWGRGTLVTVSS
VL: EIVLTQSPATLSLSPGERATLSCRASQSVSSYLAWYQQKPGQAPRLLIYDASNRATGIPARFSGSGSGTDFTLTISSLEPEDFAVYYCQQRSNWPPALTFGGGTKVEIK
T cell infiltration of tumors, histological analysis (CD8 IHC): notably increased
